Published values of several laboratories.
Compare with care: the assays were run in different laboratories.
Spike glycoprotein: Spike glycoprotein (Severe acute respiratory syndrome coronavirus 2, UniProt P0DTC2)

Structure (SMILES)	target	assay	conditions	quantity	result
Nc1ncc(-c2nc(N3CCOCC3)nc(N3CCOCC3)n2)c(C(F)F)n1	Tyrosine-protein kinase ABL1, non-phosphorylated (ABL1, Homo sapiens, UniProt P00519)	binding, competition with immobilised ligand	10 µM	remaining binding	70%
CCCCCCCCCCCCCCCCCCCCCCCCCC(=O)N[C@@H](CO[C@H]1O[C@H](CO)[C@H](O)[C@H](O)[C@H]1O)[C@H](O)[C@H](O)CCCCCCCCCCCCCC	Cd1d1 (Mus musculus, UniProt P11609)	binding, SPR	–	kon	63000 M⁻¹ s⁻¹
COc1ncccc1-c1cnn2ccc(N3CCN(C(=O)OC(C)C)CC3)nc12	Serine/threonine-protein kinase RIO1 (RIOK1, Homo sapiens, UniProt Q9BRS2)	binding, competition with immobilised ligand	1 µM	remaining binding	3.9%
C=C1C[C@@]23CC[C@H]4[C@@](C)(CCC[C@@]4(C)C(=O)O[C@@H]4O[C@H](CO)[C@@H](O)[C@H](O)[C@H]4O)[C@@H]2CC[C@]1(O[C@@H]1O[C@H](CO)[C@@H](O)[C@H](O)[C@H]1O)C3	Spike glycoprotein	binding, BLI	–	koff	0.122 s⁻¹
CC[C@H](C)[C@@H]1NC(=O)[C@H](Cc2ccc(O)cc2)NC(=O)[C@H](C(C)C)NC(=O)[C@H]([C@@H](C)CC)NC(=O)[C@H](CO)NC(=O)[C@H](Cc2ccc(O)cc2)NC(=O)CSC[C@@H](C(N)=O)NC(=O)CNC(=O)[C@H](CCCNC(=N)N)NC(=O)CNC(=O)[C@H](C(C)C)NC(=O)[C@H](Cc2ccccc2)NC(=O)[C@H](CCCNC(=N)N)NC(=O)[C@H](C(C)C)NC(=O)[C@H](CCC(=O)O)NC(=O)CNC(=O)[C@H](CCCCN)NC1=O	Spike glycoprotein	binding	–	koff	0.0058 s⁻¹
C=C[C@@](C)(/C=C/c1ccc(O)cc1)CCC=C(C)C	Spike glycoprotein	binding	–	kon	1190 M⁻¹ s⁻¹
Cn1cc(-c2cc(F)cc(N3CCn4c(cc5c4CCCC5)C3=O)c2CO)cc(Nc2ccc(N3CCN(C4COC4)CC3)cn2)c1=O	Tyrosine-protein kinase ABL1 (ABL1, Homo sapiens, UniProt P00519, E255K)	enzyme activity, inhibitor	0.1 µM	inhibition	1%
O=c1c(O)c(-c2ccc(O)cc2)oc2cc(O)cc(O)c12	Spike glycoprotein	binding, BLI	–	koff	0.053 s⁻¹
C#Cc1n[nH]c2c(-c3cn(C(C)c4ccccn4)c(=O)[nH]c3=O)cc(F)cc12 (stereo not shown)	Receptor tyrosine-protein kinase erbB-2 (ERBB2, Homo sapiens, UniProt P04626)	enzyme activity, inhibitor	1 µM	inhibition	-4.5%
Cc1nn(C)cc1-c1nc2c(N3CCN(Cc4ccc(Cl)cc4)CC3)c(Cl)cnc2[nH]1	Tyrosine-protein kinase ABL1, non-phosphorylated (ABL1, Homo sapiens, UniProt P00519, H396P)	binding, competition with immobilised ligand	1 µM	remaining binding	100%
CC[C@H](C)[C@@H]1NC(=O)[C@H](C)NC(=O)[C@H](CCCCN)NC(=O)[C@H](Cc2c[nH]c3ccccc23)NC(=O)[C@H](CC(C)C)NC(=O)[C@H](CC(C)C)NC(=O)[C@H](C(C)C)NC(=O)[C@H](CC(=O)O)NC(=O)[C@H](Cc2ccccc2)NC(=O)[C@H](Cc2ccc(O)cc2)NC(=O)[C@@H](Cc2ccc(O)cc2)NC(=O)CSC[C@@H](C(N)=O)NC(=O)[C@H](CO)NC1=O	Spike glycoprotein	binding	–	koff	0.065 s⁻¹
Cn1cc(-c2cccc(N3CCc4c(sc5c4CC(C)(C)C5)C3=O)c2CO)cc(Nc2ccncn2)c1=O	Serine/threonine-protein kinase WNK2 (WNK2, Homo sapiens, UniProt Q9Y3S1)	enzyme activity, inhibitor	1 µM	inhibition	2%
O=c1cc(-c2ccccc2)oc2c(O)c(O)ccc12	Spike glycoprotein	binding, BLI	–	koff	0.0482 s⁻¹
